Residue numbers refer to the chain shown, from its start.
Key:
[1] = target: zebra fish P2X4; conditions: cited from earlier work
[2] = target: human P2X3; conditions: cited from earlier work
[3] = target: T1, rP2X7-R125A/Q143A/I214A (Rattus norvegicus, UniProt Q64663, I214A/Q143A/R125A); assay: TEVC deactivation time; format: cell-based; conditions: after 100 μM ATP or 100 μM BzATP
T1 sequence (Q64663 1-595 R125A/Q143A/I214A): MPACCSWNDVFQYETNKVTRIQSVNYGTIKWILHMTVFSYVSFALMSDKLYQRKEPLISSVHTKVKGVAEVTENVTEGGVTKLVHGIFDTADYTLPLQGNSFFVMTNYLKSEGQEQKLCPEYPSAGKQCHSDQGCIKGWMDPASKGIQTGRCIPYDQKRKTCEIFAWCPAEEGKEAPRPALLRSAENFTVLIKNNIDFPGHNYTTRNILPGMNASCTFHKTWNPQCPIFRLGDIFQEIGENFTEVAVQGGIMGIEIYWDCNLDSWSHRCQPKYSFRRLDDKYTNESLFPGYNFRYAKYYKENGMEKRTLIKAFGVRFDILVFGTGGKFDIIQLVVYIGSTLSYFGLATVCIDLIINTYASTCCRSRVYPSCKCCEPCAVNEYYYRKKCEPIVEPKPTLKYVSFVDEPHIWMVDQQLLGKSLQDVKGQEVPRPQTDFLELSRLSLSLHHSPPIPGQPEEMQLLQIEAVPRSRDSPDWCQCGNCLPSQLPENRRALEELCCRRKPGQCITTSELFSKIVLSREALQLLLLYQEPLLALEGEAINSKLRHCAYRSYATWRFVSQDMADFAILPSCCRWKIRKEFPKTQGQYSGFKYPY
In short: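 Triple-mutant rP2X7 was expressed ~20 h in Xenopus oocytes (50 nL of 10 ng/µL mRNA) and recorded by TEVC in pH 7.4 HEPES buffer containing flufenamic acid. Deactivation followed 100 µM ATP or 100 µM BzATP. τ is the time to 63% return to baseline after washout, from a one- or two-phase decay fit. Triplicate over first to third applications per oocyte; mean ± SD.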

[4] = target: T2, full-length wild-type rP2X7 (Rattus norvegicus, UniProt Q64663); assay: TEVC dose response; format: cell-based; conditions: WT rP2X7, TEVC
T2 sequence (Q64663 1-595): T1 sequence (Q64663 1-595 R125A/Q143A/I214A) with A125R, A143Q, A214I
In short: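 TEVC was run on Xenopus oocytes ~20 h after injection of wild-type or mutant rP2X7 mRNA, in pH 7.4 HEPES buffer with 0.1 mM flufenamic acid. Receptors were facilitated at 100 µM before recording. Dilution series: ATP 1.5 mM–2 µM (7 points), BzATP 300–0.14 µM (8 points). Responses were normalized to the largest concentration, fitted by nonlinear regression for EC50, and averaged across triplicates (mean ± SD).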

Row | deactivation lifetime τ [3] [s] | higher apparent affinity than ATP (EC50 ratio) [4] | Molecule | Kd [1] [nM] | Kd [2] [nM]
1 | 2.4 ± 0.8 |  | Nc1ncnc2c1ncn2[C@@H]1O[C@H](COP(=O)(O)OP(=O)(O)OP(=O)(O)O)[C@@H](O)[C@H]1O [ATP] | 11.6 ± 1.7 | 2.8 ± 0.1
2 | 3.7 ± 0.7 | ~ 28 fold | BzATP |  | 

Source: PMC11303814 (Nature Communications, 2024)
